In ChEMBL document CHEMBL3351243, “Novel inhibitors of human histone deacetylases: design, synthesis and bioactivity of 3-alkenoylcoumarines” (Bioorg Med Chem Lett, 2014):
Active and inactive are the calls of the source. The calls are words filed in the database; no cut-off is given here.

Assays:
[1] = target: T1, Histone deacetylase (Homo sapiens) (UniProt Q13547+O15379+Q9UBN7+Q92769+Q9UQL6+Q8WUI4+Q9BY41+Q96DB2+P56524+Q9UKV0+Q969S8); assay: Inhibition of HDAC in human K562 cells nuclear extracts at 100 uM; type: cell-free
Summary of the method: (§1)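 Total HDAC activity was measured in vitro on K-562 nuclear extracts with compound at 100 µM. Values are the mean percent change from two independent experiments.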

U-937 [2] = assay: Antiproliferative activity against human U937 cells at 10 to 100 uM after 72 hrs; type: functional, cell-based
Summary of the method: (§2)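 K-562 (chronic myeloid leukemia) and U-937 (histiocytic lymphoma) cells were exposed to the indicated compound concentrations. Proliferation and viability were scored separately at 24, 48 and 72 h. Data are mean ± SD of three independent cultures.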

PBMC = assay: Cytotoxicity against human PBMC assessed as reduction in cell viability at 10 to 100 uM after 24 to 48 hrs
K562 [3] = assay: Cytotoxicity against human K562 cells assessed as reduction in cell viability at 10 to 100 uM after 24 to 72 hrs; type: functional, cell-based; summary of the method: as §2
U-937 [4] = assay: Antiproliferative activity against human U937 cells at 10 to 100 uM after 24 to 48 hrs; type: functional, cell-based; summary of the method: as §2
K562 [5] = assay: Antiproliferative activity against human K562 cells at 10 to 100 uM after 24 to 72 hrs; type: functional, cell-based; summary of the method: as §2
Histone deacetylase 2 = Histone deacetylase 2 (Homo sapiens, UniProt Q92769); assay: Inhibition of HDAC2 (unknown origin)
Chain of Histone deacetylase 2 (Q92769 whole entry): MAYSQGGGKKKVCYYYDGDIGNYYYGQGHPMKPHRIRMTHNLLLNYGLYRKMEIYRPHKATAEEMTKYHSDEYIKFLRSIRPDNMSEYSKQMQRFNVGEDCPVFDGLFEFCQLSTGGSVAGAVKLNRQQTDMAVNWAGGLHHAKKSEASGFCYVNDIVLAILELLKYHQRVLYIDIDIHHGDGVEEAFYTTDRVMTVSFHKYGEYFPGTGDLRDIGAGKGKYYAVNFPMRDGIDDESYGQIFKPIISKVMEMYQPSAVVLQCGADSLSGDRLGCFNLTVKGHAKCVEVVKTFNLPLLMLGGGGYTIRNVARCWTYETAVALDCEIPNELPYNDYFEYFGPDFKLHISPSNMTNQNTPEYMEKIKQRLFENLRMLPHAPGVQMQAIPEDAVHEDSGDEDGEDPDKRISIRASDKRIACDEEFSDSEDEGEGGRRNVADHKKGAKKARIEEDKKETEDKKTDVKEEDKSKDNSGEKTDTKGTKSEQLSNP
Summary of the method: (§3)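 Activity of individual HDAC isoenzymes (classes I, IIb and IV) was measured in vitro with compound. IC50 values come from two independent experiments.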

Histone deacetylase 1 = Histone deacetylase 1 (Homo sapiens, UniProt Q13547); assay: Inhibition of HDAC1 (unknown origin); summary of the method: as §3
Chain of Histone deacetylase 1 (Q13547 whole entry): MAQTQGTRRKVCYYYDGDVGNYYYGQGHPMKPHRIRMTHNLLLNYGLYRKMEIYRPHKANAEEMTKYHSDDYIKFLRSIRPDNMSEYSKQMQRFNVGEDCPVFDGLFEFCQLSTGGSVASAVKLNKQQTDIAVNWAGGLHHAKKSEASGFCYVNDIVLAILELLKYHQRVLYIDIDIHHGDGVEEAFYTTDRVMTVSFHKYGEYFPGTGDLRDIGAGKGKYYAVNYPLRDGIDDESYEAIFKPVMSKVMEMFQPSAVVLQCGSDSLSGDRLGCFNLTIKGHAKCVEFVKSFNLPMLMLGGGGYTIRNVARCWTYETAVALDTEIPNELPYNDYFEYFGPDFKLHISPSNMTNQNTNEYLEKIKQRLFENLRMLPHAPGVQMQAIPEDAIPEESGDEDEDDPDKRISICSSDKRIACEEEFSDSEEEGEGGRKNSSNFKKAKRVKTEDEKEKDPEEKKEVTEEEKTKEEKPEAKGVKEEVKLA

Histone deacetylase 11 = target: T2, Histone deacetylase 11 (Homo sapiens, UniProt Q96DB2); assay: Inhibition of HDAC11 (unknown origin); summary of the method: as §3
T2 sequence (Q96DB2 whole entry): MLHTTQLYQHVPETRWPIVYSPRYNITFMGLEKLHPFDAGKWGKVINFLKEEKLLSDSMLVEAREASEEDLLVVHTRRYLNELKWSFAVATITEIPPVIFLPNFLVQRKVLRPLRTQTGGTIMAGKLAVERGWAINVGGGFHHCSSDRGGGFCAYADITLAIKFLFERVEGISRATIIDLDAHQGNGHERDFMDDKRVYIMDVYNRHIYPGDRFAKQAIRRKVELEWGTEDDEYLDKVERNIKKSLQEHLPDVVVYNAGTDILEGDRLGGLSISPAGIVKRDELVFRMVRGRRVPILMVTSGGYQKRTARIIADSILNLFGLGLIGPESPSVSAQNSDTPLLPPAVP

[6] = target: T3, Polyamine deacetylase HDAC10 (Homo sapiens, UniProt Q969S8); assay: Inhibition of HDAC10 (unknown origin); summary of the method: as §3
T3 sequence (Q969S8 whole entry): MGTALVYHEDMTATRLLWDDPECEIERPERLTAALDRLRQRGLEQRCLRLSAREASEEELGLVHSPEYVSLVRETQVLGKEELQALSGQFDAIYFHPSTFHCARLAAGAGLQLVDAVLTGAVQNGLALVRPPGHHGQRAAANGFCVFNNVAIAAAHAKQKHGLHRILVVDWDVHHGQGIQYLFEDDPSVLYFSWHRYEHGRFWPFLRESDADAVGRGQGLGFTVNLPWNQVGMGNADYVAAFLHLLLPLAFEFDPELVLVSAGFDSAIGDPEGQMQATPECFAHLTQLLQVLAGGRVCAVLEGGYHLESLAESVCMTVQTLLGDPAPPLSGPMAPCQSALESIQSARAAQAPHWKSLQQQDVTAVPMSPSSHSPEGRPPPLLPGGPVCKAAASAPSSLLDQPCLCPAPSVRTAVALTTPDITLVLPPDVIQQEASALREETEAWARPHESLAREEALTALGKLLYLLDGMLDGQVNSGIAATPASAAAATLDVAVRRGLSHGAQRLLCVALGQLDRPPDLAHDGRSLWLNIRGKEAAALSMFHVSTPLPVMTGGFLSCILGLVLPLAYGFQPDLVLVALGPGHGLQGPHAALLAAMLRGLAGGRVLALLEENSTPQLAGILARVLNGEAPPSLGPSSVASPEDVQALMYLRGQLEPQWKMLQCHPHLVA

U-937 [7] = assay: Antiproliferative activity against human U937 cells at 10 to 100 uM after 24 to 72 hrs; type: functional, cell-based; summary of the method: as §2
Histone deacetylase 8 = target: T4, Histone deacetylase 8 (Homo sapiens, UniProt Q9BY41); assay: Inhibition of HDAC8 (unknown origin); summary of the method: as §3
T4 sequence (Q9BY41 whole entry): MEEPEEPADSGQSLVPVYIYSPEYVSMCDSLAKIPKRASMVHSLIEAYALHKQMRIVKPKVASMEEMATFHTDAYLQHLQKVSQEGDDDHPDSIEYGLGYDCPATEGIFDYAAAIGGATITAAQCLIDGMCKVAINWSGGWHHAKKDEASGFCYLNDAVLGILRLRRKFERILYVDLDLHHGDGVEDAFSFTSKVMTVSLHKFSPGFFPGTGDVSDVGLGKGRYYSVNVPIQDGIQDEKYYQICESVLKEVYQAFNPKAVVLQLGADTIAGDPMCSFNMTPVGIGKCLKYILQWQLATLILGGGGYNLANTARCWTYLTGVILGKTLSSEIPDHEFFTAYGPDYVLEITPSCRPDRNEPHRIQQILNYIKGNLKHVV

[8] = target: T5, Protein deacetylase HDAC6 (Homo sapiens, UniProt Q9UBN7); assay: Inhibition of HDAC6 (unknown origin); summary of the method: as §3
T5 sequence (Q9UBN7 whole entry): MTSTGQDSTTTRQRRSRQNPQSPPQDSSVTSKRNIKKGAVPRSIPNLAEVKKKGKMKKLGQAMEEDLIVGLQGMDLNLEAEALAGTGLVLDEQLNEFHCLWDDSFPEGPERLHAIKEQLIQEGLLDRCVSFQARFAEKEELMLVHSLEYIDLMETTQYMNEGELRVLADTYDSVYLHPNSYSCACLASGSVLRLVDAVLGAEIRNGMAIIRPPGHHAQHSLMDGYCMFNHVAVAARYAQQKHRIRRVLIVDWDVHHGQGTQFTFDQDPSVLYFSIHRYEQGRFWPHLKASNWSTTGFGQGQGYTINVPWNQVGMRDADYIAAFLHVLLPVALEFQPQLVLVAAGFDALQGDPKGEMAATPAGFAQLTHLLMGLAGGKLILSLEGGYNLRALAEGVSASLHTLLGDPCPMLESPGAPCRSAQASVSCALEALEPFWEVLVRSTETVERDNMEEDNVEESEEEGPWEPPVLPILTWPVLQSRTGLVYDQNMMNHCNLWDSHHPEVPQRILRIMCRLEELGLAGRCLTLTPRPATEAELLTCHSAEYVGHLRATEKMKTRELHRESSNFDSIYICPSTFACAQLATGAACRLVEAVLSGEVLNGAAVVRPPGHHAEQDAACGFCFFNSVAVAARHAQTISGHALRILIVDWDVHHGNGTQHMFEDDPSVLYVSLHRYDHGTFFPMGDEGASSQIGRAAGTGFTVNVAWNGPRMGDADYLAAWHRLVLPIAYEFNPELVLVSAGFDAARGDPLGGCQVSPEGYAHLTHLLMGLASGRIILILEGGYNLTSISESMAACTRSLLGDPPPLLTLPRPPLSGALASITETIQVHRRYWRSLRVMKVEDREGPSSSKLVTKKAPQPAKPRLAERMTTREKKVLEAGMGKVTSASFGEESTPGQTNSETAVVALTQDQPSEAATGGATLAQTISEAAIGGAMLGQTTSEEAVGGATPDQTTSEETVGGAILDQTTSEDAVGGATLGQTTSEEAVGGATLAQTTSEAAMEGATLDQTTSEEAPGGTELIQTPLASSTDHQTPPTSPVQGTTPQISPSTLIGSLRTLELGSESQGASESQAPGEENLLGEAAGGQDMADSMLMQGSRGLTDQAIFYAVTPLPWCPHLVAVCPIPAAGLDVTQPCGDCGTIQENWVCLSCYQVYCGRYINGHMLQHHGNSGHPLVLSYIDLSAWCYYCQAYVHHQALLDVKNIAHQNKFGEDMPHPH

Histone deacetylase 3 = Histone deacetylase 3 (Homo sapiens, UniProt O15379); assay: Inhibition of HDAC3 (unknown origin); summary of the method: as §3
Chain of Histone deacetylase 3 (O15379 whole entry): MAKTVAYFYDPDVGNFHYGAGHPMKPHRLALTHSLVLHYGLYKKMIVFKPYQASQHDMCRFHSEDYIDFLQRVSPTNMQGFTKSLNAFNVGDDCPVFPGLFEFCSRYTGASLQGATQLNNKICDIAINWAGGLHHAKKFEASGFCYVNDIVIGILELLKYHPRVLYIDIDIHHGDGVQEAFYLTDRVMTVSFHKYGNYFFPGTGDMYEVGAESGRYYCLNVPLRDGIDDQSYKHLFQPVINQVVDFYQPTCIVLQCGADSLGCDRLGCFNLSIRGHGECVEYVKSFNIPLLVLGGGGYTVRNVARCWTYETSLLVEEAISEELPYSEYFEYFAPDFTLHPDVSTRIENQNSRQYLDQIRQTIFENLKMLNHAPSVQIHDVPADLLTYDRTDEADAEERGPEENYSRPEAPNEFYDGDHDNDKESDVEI

[9] = target: T1, Histone deacetylase (Homo sapiens); assay: Increase in HDAC activity in human K562 cells nuclear extracts at 100 uM; type: cell-based; summary of the method: as §1
U-937 [10] = assay: Cytotoxicity against human U937 cells assessed as reduction in cell viability at 10 to 100 uM after 24 to 72 hrs; type: functional, cell-based; summary of the method: as §2

| inhibition [1] [%] | Structure (SMILES) | Activity (PBMC) | inhibition (K562 [5]) | inhibition (U-937 [7]) | other results |
| --- | --- | --- | --- | --- | --- |
| < 10 | COc1ccc2cc(C(=O)/C=C/c3ccc(OC)c(OC)c3)c(=O)oc2c1 |  |  |  |  |
| < 10 | COc1ccc2cc(C(=O)/C=C/C=C/c3ccc(O)c(OC)c3)c(=O)oc2c1 |  |  |  |  |
| < 10 | COc1ccc(/C=C/C(=O)c2cc3ccc(OC)cc3oc2=O)cc1 |  |  |  |  |
| 50 | COc1ccc2cc(C(=O)/C=C/C=C/c3ccc(OC)c(OC)c3)c(=O)oc2c1 | Non-toxic | Active | Active | IC50 (Histone deacetylase 2): 33 µM; IC50 (Histone deacetylase 1): 59 µM; IC50 (Histone deacetylase 11): 74 µM; IC50 [6]: 85 µM; IC50 (Histone deacetylase 8): 28 µM; IC50 [8]: 32 µM; IC50 (Histone deacetylase 3): 12 µM |

The remaining lines, values behind:

| Structure (SMILES) | inhibition [1] [%] | Activity (PBMC) | inhibition (K562 [5]) | inhibition (U-937 [7]) | other results |
| --- | --- | --- | --- | --- | --- |
| O=C(/C=C/c1ccccc1)c1cc2ccccc2oc1=O | < 10 |  |  |  |  |
| COc1ccc2cc(C(C)=O)c(=O)oc2c1 | 20 | Non-toxic | inactive |  | inhibition (U-937 [2]): Active; Activity (K562 [3]): inactive; inhibition (U-937 [4]): inactive |
| COc1ccc(/C=C/C=C/C(=O)c2cc3ccc(OC)cc3oc2=O)cc1 | 30 | Non-toxic | Active | Active |  |
| O=C(/C=C/C=C/c1ccccc1)c1cc2ccccc2oc1=O | < 10 |  |  |  |  |
| COc1ccc(/C=C/C=O)cc1OC [3,4-DIMETHOXY CINNAMALDEHYDE] |  | Non-toxic | inactive |  | inhibition (U-937 [2]): Active; Activity [9]: 80%; Activity (K562 [3]): inactive; inhibition (U-937 [4]): inactive |
| COc1ccc(/C=C/C(=O)c2cc(=O)oc3cc(OC)ccc23)cc1 | 20 | Non-toxic | Active | Active | inhibition (U-937 [10]): Active |
